Experimental data reported in ChEMBL document CHEMBL1165950, “Design and synthesis of new potent anticancer pyrazoles with high FLT3 kinase inhibitory selectivity” (Bioorg Med Chem, 2010).

How the values were obtained:
Type in all cases: functional
[1] = test system: SK-MEL-2; assay: Cytotoxicity against human SK-MEL-2 cells assessed as cell growth at 10 uM; details: read-out: Activity
Procedure, shortened: (§1)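 NCI-60 screen: cells grown in RPMI 1640 with 5% FBS and 2 mM L-glutamine, plated at 5000–40,000 cells/well according to doubling time, and preincubated 24 h at 37 °C, 5% CO2. The single 10 µM dose (DMSO stock) was added, then incubated 48 h. Cells were TCA-fixed and stained with 0.4% SRB, read at 515 nm, and growth % calculated against time-zero and control plates.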

[2] = test system: PC-3; assay: Cytotoxicity against human PC3 cells assessed as cell growth at 10 uM; details: read-out: Activity; procedure, shortened: as §1
[3] = test system: T47D; assay: Cytotoxicity against human T47D cells assessed as cell growth at 10 uM; details: read-out: Activity; procedure, shortened: as §1
[4] = test system: SN12C; assay: Cytotoxicity against human SN12C cells assessed as cell growth at 10 uM; details: read-out: Activity; procedure, shortened: as §1
[5] = test system: Malme-3M; assay: Cytotoxicity against human MALME-3M cells assessed as cell growth at 10 uM; details: read-out: Activity; procedure, shortened: as §1
[6] = test system: SF-295; assay: Cytotoxicity against human SF295 cells assessed as cell growth at 10 uM; details: read-out: Activity; procedure, shortened: as §1
[7] = test system: SNB-19; assay: Cytotoxicity against human SNB19 cells assessed as cell growth at 10 uM; details: read-out: Activity; procedure, shortened: as §1
[8] = test system: SNB-75; assay: Cytotoxicity against human SNB75 cells assessed as cell growth at 10 uM; details: read-out: Activity; procedure, shortened: as §1
[9] = test system: HOP-62; assay: Cytotoxicity against human HOP62 cells assessed as cell growth at 10 uM; details: read-out: Activity
Procedure, shortened: (§2)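 Single-dose NCI-60 screen at 10 µM. Cells were grown in RPMI 1640 with 5% FBS and 2 mM L-glutamine, then treated for 48 h at 37 °C. Protein was measured by SRB staining with absorbance at 515 nm. Percentage growth was recorded, and inhibition percentage was calculated as 100 minus growth percentage.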

[10] = test system: SF-268; assay: Cytotoxicity against human SF268 cells assessed as cell growth at 10 uM; details: read-out: Activity; procedure, shortened: as §1
[11] = test system: NCI-H322M; assay: Cytotoxicity against human NCI-H322M cells assessed as cell growth at 10 uM; details: read-out: Activity; procedure, shortened: as §1
[12] = test system: EKVX; assay: Cytotoxicity against human EKVX cells assessed as cell growth at 10 uM; details: read-out: Activity; procedure, shortened: as §2
[13] = test system: NCI/ADR-RES; assay: Cytotoxicity against human NCI/ADR-RES cells assessed as cell growth at 10 uM; details: read-out: Activity; procedure, shortened: as §1
[14] = test system: MOLT-4; assay: Cytotoxicity against human MOLT4 cells assessed as cell growth at 10 uM; details: read-out: Activity; procedure, shortened: as §1
[15] = test system: CAKI-1; assay: Cytotoxicity against human Caki1 cells assessed as cell growth at 10 uM; details: read-out: Activity; procedure, shortened: as §2
[16] = test system: LOX IMVI; assay: Cytotoxicity against human LOXIMVI cells assessed as cell growth at 10 uM; details: read-out: Activity; procedure, shortened: as §1
[17] = test system: MDA-MB-435; assay: Cytotoxicity against human MDA-MB-435 cells assessed as cell growth at 10 uM; details: read-out: Activity; procedure, shortened: as §1
[18] = test system: HCT-116; assay: Cytotoxicity against human HCT116 cells assessed as cell growth at 10 uM; details: read-out: Activity; procedure, shortened: as §2
[19] = Cytotoxicity against human […] cells assessed as cell growth at 10 uM; details: read-out: Activity; procedure, shortened: as §1
[20] = test system: K562; assay: Cytotoxicity against human K562 cells assessed as cell growth at 10 uM; details: read-out: Activity; procedure, shortened: as §2
[21] = test system: MDA-MB-468; assay: Cytotoxicity against human MDA-MB-468 cells assessed as cell growth at 10 uM; details: read-out: Activity; procedure, shortened: as §1
[22] = test system: SK-OV-3; assay: Cytotoxicity against human SKOV3 cells assessed as cell growth at 10 uM; details: read-out: Activity; procedure, shortened: as §1
[23] = test system: HCC 2998; assay: Cytotoxicity against human HCC2998 cells assessed as cell growth at 10 uM; details: read-out: Activity; procedure, shortened: as §2
[24] = test system: KM12; assay: Cytotoxicity against human KM12 cells assessed as cell growth at 10 uM; details: read-out: Activity; procedure, shortened: as §1
[25] = test system: HCT-15; assay: Cytotoxicity against human HCT15 cells assessed as cell growth at 10 uM; details: read-out: Activity; procedure, shortened: as §2
[26] = test system: CCRF-CEM; assay: Cytotoxicity against human CCRF-CEM cells assessed as cell growth at 10 uM; details: read-out: Activity; procedure, shortened: as §2
[27] = test system: TK-10; assay: Cytotoxicity against human TK10 cells assessed as cell growth at 10 uM; details: read-out: Activity; procedure, shortened: as §1
[28] = Growth inhibition of human NCI60 cells at 10 uM after 48 hrs by sulforhodamine B assay relative to control; details: NCI60, 48 h, read-out: GI
Procedure, shortened: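 Single-dose NCI screen at 10 µM across the 60-line panel, 48 h exposure at 37 °C after a 24 h preincubation. Adherent cells were fixed with cold TCA and stained with 0.4% SRB, and absorbance was read at 515 nm. Inhibition % was taken as 100 minus growth %, and the mean across all lines was reported.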

[29] = test system: IGROV-1; assay: Cytotoxicity against human IGROV1 cells assessed as cell growth at 10 uM; details: read-out: Activity; procedure, shortened: as §2
[30] = test system: A549; assay: Cytotoxicity against human A549 cells assessed as cell growth at 10 uM; details: read-out: Activity; procedure, shortened: as §2
[31] = test system: A498; assay: Cytotoxicity against human A498 cells assessed as cell growth at 10 uM; details: read-out: Activity; procedure, shortened: as §2
[32] = test system: NCI-H522; assay: Cytotoxicity against human NCI-H522 cells assessed as cell growth at 10 uM; details: read-out: Activity; procedure, shortened: as §1
[33] = test system: ACHN; assay: Cytotoxicity against human ACHN cells assessed as cell growth at 10 uM; details: read-out: Activity; procedure, shortened: as §2
[34] = test system: HOP-92; assay: Cytotoxicity against human HOP92 cells assessed as cell growth at 10 uM; details: read-out: Activity; procedure, shortened: as §2
[35] = test system: SW-620; assay: Cytotoxicity against human SW620 cells assessed as cell growth at 10 uM; details: read-out: Activity; procedure, shortened: as §1
[36] = test system: RXF 393; assay: Cytotoxicity against human RXF393 cells assessed as cell growth at 10 uM; details: read-out: Activity; procedure, shortened: as §1
[37] = test system: SK-MEL-28; assay: Cytotoxicity against human SK-MEL-28 cells assessed as cell growth at 10 uM; details: read-out: Activity; procedure, shortened: as §1
[38] = Cytotoxicity against human Hs 578T cells assessed as cell growth at 10 uM; details: read-out: Activity; procedure, shortened: as §2
[39] = test system: BT-549; assay: Cytotoxicity against human BT549 cells assessed as cell growth at 10 uM; details: read-out: Activity; procedure, shortened: as §2
[40] = test system: MCF7; assay: Cytotoxicity against human MCF7 cells assessed as cell growth at 10 uM; details: read-out: Activity; procedure, shortened: as §1
[41] = test system: MDA-MB-231; assay: Cytotoxicity against human MDA-MB-231 cells assessed as cell growth at 10 uM; details: read-out: Activity; procedure, shortened: as §1
[42] = test system: HT-29; assay: Cytotoxicity against human HT-29 cells assessed as cell growth at 10 uM; details: read-out: Activity; procedure, shortened: as §2
[43] = test system: SR; assay: Cytotoxicity against human SR cells assessed as cell growth at 10 uM; details: read-out: Activity; procedure, shortened: as §1
[44] = test system: OVCAR-3; assay: Cytotoxicity against human OVCAR-3 cells assessed as cell growth at 10 uM; details: read-out: Activity; procedure, shortened: as §1
[45] = test system: SK-MEL-5; assay: Cytotoxicity against human SK-MEL-5 cells assessed as cell growth at 10 uM; details: read-out: Activity; procedure, shortened: as §1
[46] = test system: HL-60(TB); assay: Cytotoxicity against human HL-60(TB) cells assessed as cell growth at 10 uM; details: read-out: Activity
Procedure, shortened: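 NCI 60-cell panel screen at a single concentration of 10 µM. Cells are grown in RPMI 1640 with 5% FBS and 2 mM L-glutamine and read by SRB protein staining at 515 nm. Percent growth is measured relative to time-zero and untreated controls; inhibition % is 100 minus growth %.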

[47] = test system: OVCAR-5; assay: Cytotoxicity against human OVCAR5 cells assessed as cell growth at 10 uM; details: read-out: Activity; procedure, shortened: as §1
[48] = test system: M14; assay: Cytotoxicity against human M14 cells assessed as cell growth at 10 uM; details: read-out: Activity; procedure, shortened: as §1
[49] = test system: OVCAR-8; assay: Cytotoxicity against human OVCAR8 cells assessed as cell growth at 10 uM; details: read-out: Activity; procedure, shortened: as §1
[50] = test system: SF-539; assay: Cytotoxicity against human SF539 cells assessed as cell growth at 10 uM; details: read-out: Activity; procedure, shortened: as §1
[51] = test system: NCI-H226; assay: Cytotoxicity against human NCI-H226 cells assessed as cell growth at 10 uM; details: read-out: Activity; procedure, shortened: as §1
[52] = test system: U-251; assay: Cytotoxicity against human U251 cells assessed as cell growth at 10 uM; details: read-out: Activity; procedure, shortened: as §1
[53] = test system: 786-0; assay: Cytotoxicity against human 786-0 cells assessed as cell growth at 10 uM; details: read-out: Activity; procedure, shortened: as §2
[54] = test system: OVCAR-4; assay: Cytotoxicity against human OVCAR4 cells assessed as cell growth at 10 uM; details: read-out: Activity; procedure, shortened: as §1
[55] = test system: DU-145; assay: Cytotoxicity against human DU145 cells assessed as cell growth at 10 uM; details: read-out: Activity; procedure, shortened: as §2
[56] = test system: UACC-257; assay: Cytotoxicity against human UACC257 cells assessed as cell growth at 10 uM; details: read-out: Activity; procedure, shortened: as §1
[57] = test system: UACC-62; assay: Cytotoxicity against human UACC62 cells assessed as cell growth at 10 uM; details: read-out: Activity; procedure, shortened: as §1
[58] = test system: NCI-H460; assay: Cytotoxicity against human NCI-H460 cells assessed as cell growth at 10 uM; details: read-out: Activity; procedure, shortened: as §1
[59] = test system: UO-31; assay: Cytotoxicity against human UO31 cells assessed as cell growth at 10 uM; details: read-out: Activity; procedure, shortened: as §1
[60] = test system: NCI-H23; assay: Cytotoxicity against human NCI-H23 cells assessed as cell growth at 10 uM; details: read-out: Activity; procedure, shortened: as §1
[61] = test system: COLO 205; assay: Cytotoxicity against human COLO205 cells assessed as cell growth at 10 uM; details: read-out: Activity; procedure, shortened: as §2

Cc1cc(O)cc(-c2nn(CC#N)cc2-c2ccnc(-c3ccc(C#N)cc3)c2)c1
growth at 10 µM [1]: 78.5%
growth at 10 µM [2]: 95.5%
growth at 10 µM [3]: 29.2%
growth at 10 µM [4]: 73.5%
growth at 10 µM [5]: 125%
growth at 10 µM [6]: 91.3%
growth at 10 µM [7]: 85.2%
growth at 10 µM [8]: 46.3%
growth at 10 µM [9]: 85.4%
growth at 10 µM [10]: 102%
growth at 10 µM [11]: 97.4%
growth at 10 µM [12]: 79.1%
growth at 10 µM [13]: 77.7%
growth at 10 µM [14]: 54.6%
growth at 10 µM [15]: 84.3%
growth at 10 µM [16]: 81.9%
growth at 10 µM [17]: 88.3%
growth at 10 µM [18]: 65.7%
growth at 10 µM [19]: 70.2%
growth at 10 µM [20]: 70%
growth at 10 µM [21]: 33.7%
growth at 10 µM [22]: 88.5%
growth at 10 µM [23]: 92%
growth at 10 µM [24]: 95.6%
growth at 10 µM [25]: 70.4%
growth at 10 µM [26]: 81.2%
growth at 10 µM [27]: 78.4%
inhibition of growth at 10 µM [28]: 20.8%
growth at 10 µM [29]: 77.3%
growth at 10 µM [30]: 83.2%
growth at 10 µM [31]: 103%
growth at 10 µM [32]: 60.7%
growth at 10 µM [33]: 65.2%
growth at 10 µM [34]: 72.3%
growth at 10 µM [35]: 119%
growth at 10 µM [36]: 59.4%
growth at 10 µM [37]: 88.3%
growth at 10 µM [38]: 103%
growth at 10 µM [39]: 84.8%
growth at 10 µM [40]: 34.4%
growth at 10 µM [41]: 67%
growth at 10 µM [42]: 66.3%
growth at 10 µM [43]: 88.5%
growth at 10 µM [44]: 110%
growth at 10 µM [45]: 58.4%
growth at 10 µM [46]: 56.2%
growth at 10 µM [47]: 107%
growth at 10 µM [48]: 90.3%
growth at 10 µM [49]: 72.9%
growth at 10 µM [50]: 76%
growth at 10 µM [51]: 79.8%
growth at 10 µM [52]: 91.5%
growth at 10 µM [53]: 77.9%
growth at 10 µM [54]: 79.5%
growth at 10 µM [55]: 96.3%
growth at 10 µM [56]: 94.2%
growth at 10 µM [57]: 62.3%
growth at 10 µM [58]: 104%
growth at 10 µM [59]: 60.1%
growth at 10 µM [60]: 72.7%
growth at 10 µM [61]: 66.1%
